# Calls of active or inactive are those of the source. The calls are words filed in the database; no cut-off is given here.
# Key:
# HUVEC [1] = assay: Antiproliferative activity against HUVEC incubated for 48 hrs by MTT assay; assay type: functional, cell-based; conditions: Homo sapiens
# Method in brief: (§1)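 8000 cells per well in complete medium, settled overnight at 37 °C under 5% CO2. Compounds were added from DMSO over a range of concentrations and incubated 48 h at 37 °C. MTT (5% solution) was added for 4 h and absorbance read at 570 nm. IC50 was taken from survival-versus-concentration curves. Negative control was 0.1% DMSO.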
# T47D = assay: Antiproliferative activity against human T47D cells incubated for 48 hrs by MTT assay; assay type: functional, cell-based; method in brief: as §1
# PC-3 [2] = assay: Antiproliferative activity against human PC-3 cells incubated for 48 hrs by MTT assay; assay type: functional, cell-based; conditions: PC-3, 48 h; method in brief: as §1
# HepG2 = assay: Antiproliferative activity against human HepG2 cells incubated for 48 hrs by MTT assay; assay type: functional, cell-based; conditions: HepG2, 48 h; method in brief: as §1
# Chorioallantoic membrane [3] = assay: Vascular disruptive effect in chicken fertilized egg chorioallantoic membrane assessed as decrease in number of capillary blood vessels by CAM assay relative to control; assay type: functional, tissue-based; design: concentration or dose not given beside the values; conditions: Gallus gallus, dose or concentration not given here
# Chorioallantoic membrane [4] = assay: Vascular disruptive effect in chicken fertilized egg chorioallantoic membrane assessed as reduced length of blood vessels by CAM assay; assay type: functional, tissue-based; conditions: Gallus gallus
# HUVEC [5] = assay: Induction of apoptosis in HUVEC assessed as viable cells at IC50 measured after 48 hrs by Annexin V-FITC/propidium iodide staining based flow cytometry (reference value: 87.4%); assay type: functional, Homo sapiens
# PC-3 [6] = assay: Induction of apoptosis in human PC-3 cells assessed as viable cells at IC50 measured after 48 hrs by Annexin V-FITC/propidium iodide staining based flow cytometry (reference value: 81.4%); assay type: functional
# [7] = Cytotoxicity against human Hu02 cells incubated for 48 hrs by MTT assay; assay type: cell-based; conditions: Hu02, 48 h; method in brief: as §1
# PC-3 [8] = assay: Induction of apoptosis in human PC-3 cells assessed as necrotic cells at IC50 measured after 48 hrs by Annexin V-FITC/propidium iodide staining based flow cytometry (reference value: 7.74%); assay type: functional
# HUVEC [9] = assay: Induction of cell cycle arrest in HUVEC assessed as number of cells at G1 phase at IC50 after 48 hrs by flow cytometry (reference value: 40.93%); assay type: functional, Homo sapiens
# Method in brief: (§2)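 Cells were PI-stained and analysed by flow cytometry, with the phase fractions (subG1, G1, S, G2/M) taken from DNA content.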
# HUVEC [10] = assay: Induction of cell cycle arrest in HUVEC assessed as number of cells at S phase at IC50 after 48 hrs by flow cytometry (reference value: 41.49%); assay type: functional, Homo sapiens; method in brief: as §2
# HUVEC [11] = assay: Induction of apoptosis in HUVEC assessed as late apoptotic cells at IC50 measured after 48 hrs by Annexin V-FITC/propidium iodide staining based flow cytometry (reference value: 7.23%); assay type: functional, Homo sapiens
# HUVEC [12] = assay: Induction of apoptosis in HUVEC assessed as necrotic cells at IC50 measured after 48 hrs by Annexin V-FITC/propidium iodide staining based flow cytometry (reference value: 0.891%); assay type: functional, Homo sapiens
# PC-3 [13] = assay: Induction of cell cycle arrest in human PC-3 cells assessed as number of cells at S phase at IC50 after 48 hrs by flow cytometry (reference value: 44.12%); assay type: functional
# PC-3 [14] = assay: Induction of cell cycle arrest in human PC3 cells assessed as accumulation at G1 phase at IC50 after 48 hrs by flow cytometry (reference value: 44.11%); assay type: functional
# PC-3 [15] = assay: Induction of apoptosis in human PC-3 cells assessed as early apoptotic cells at IC50 measured after 48 hrs by Annexin V-FITC/propidium iodide staining based flow cytometry (reference value: 4.7%); assay type: functional
# PC-3 [16] = assay: Down-regulation of VEGFR2 phosphorylation in human PC-3 cells by Western blot analysis; assay type: functional, cell-based; conditions: time 24-72 hrs, TDE = time-dependent effect
# HUVEC [17] = assay: Induction of cell cycle arrest in HUVEC assessed as number of cells at G2 phase at IC50 after 48 hrs by flow cytometry (reference value: 6.25%); assay type: functional, Homo sapiens; method in brief: as §2
# HUVEC [18] = assay: Induction of apoptosis in HUVEC assessed as early apoptotic cells at IC50 measured after 48 hrs by Annexin V-FITC/propidium iodide staining based flow cytometry (reference value: 4.51%); assay type: functional, Homo sapiens
# PC-3 [19] = assay: Induction of apoptosis in human PC-3 cells assessed as late apoptotic cells at IC50 measured after 48 hrs by Annexin V-FITC/propidium iodide staining based flow cytometry (reference value: 5.16%); assay type: functional
# PC-3 [20] = assay: Down-regulation of VEGFR2 phosphorylation in human PC-3 cells at 48 hrs by Western blot analysis; assay type: functional, cell-based; conditions: dose 2.4-5.4 µM
# Method in brief: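 PC3 cells treated for 48 h at 2.4, 3.6 and 5.4 µM. Lysates run on 12% SDS-PAGE and transferred to nitrocellulose. Membranes probed overnight at 4 °C (12 h) for VEGFR-2 and p-VEGFR-2, with beta-actin as loading control. Detection by ECL.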
# PC-3 [21] = assay: Induction of cell cycle arrest in human PC-3 cells assessed as number of cells at G2 phase at IC50 after 48 hrs by flow cytometry (reference value: 15.97%); assay type: functional
# PC-3 [22] = assay: Induction of cell cycle arrest in human PC-3 cells assessed as number of cells at SubG1 phase at IC50 after 48 hrs by flow cytometry; assay type: functional
Structure (SMILES),IC50 (T47D),IC50 (PC-3 [2]),IC50 (HepG2),IC50 (HUVEC [1]),inhibition (Chorioallantoic membrane [3]),other results
O=C(Nc1ccccc1)Nc1nnc(Sc2ncnc3scc(-c4ccncc4)c23)s1,23.3 µM,5.7 µM,19.4 µM,19.3 µM,–,–
Cc1ccc(NC(=O)Nc2nnc(Sc3ncnc4scc(-c5ccncc5)c34)s2)cc1,17.8 µM,2.1 µM,52 µM,19.3 µM,–,–
COc1ccc(NC(=O)Nc2nnc(Sc3ncnc4scc(-c5ccncc5)c34)s2)cc1,> 100 µM,9.9 µM,14.6 µM,16.9 µM,–,–
O=C(Nc1ccc(Cl)c(C(F)(F)F)c1)Nc1nnc(Sc2ncnc3scc(-c4ccncc4)c23)s1,28 µM,12.1 µM,45.3 µM,18.4 µM,–,–
CNC(=O)c1cc(Oc2ccc(NC(=O)Nc3ccc(Cl)c(C(F)(F)F)c3)cc2)ccn1 [SORAFENIB],6.4 µM,15.5 µM,29.6 µM,2.8 µM,–,Activity (HUVEC [5]): 59.9%; Activity (PC-3 [6]): 57.9%; IC50 [7]: 40 µM; Activity (PC-3 [8]): 23.6%; Activity (HUVEC [9]): 58.69%; Activity (HUVEC [10]): 27.1%; Activity (HUVEC [11]): 23.8%; Activity (HUVEC [12]): 16.4%; Activity (PC-3 [13]): 22.32%; Activity (PC-3 [14]): 66.19%; Activity (PC-3 [15]): 1.92%
O=C(Nc1ccc(F)cc1)Nc1nnc(Sc2ncnc3scc(-c4ccncc4)c23)s1,18.9 µM,0.97 µM,31.7 µM,28.3 µM,27%,Activity (PC-3 [6]): 43.3%; Activity (PC-3 [8]): 32.2%; Activity (PC-3 [19]): 23%; Activity (PC-3 [13]): 29.76%; Activity (PC-3 [14]): 55.92%; Activity (PC-3 [15]): 1.47%; inhibition (Chorioallantoic membrane [4]): inactive; Activity (PC-3 [22]): 9.73%
Cc1ccc(NC(=O)Nc2nnc(Sc3ncnc4scc(-c5ccncc5)c34)s2)cc1Cl,34.8 µM,4.7 µM,16 µM,23.2 µM,–,–
O=C(Nc1ccc(Cl)cc1)Nc1nnc(Sc2ncnc3scc(-c4ccncc4)c23)s1,23.3 µM,7.7 µM,28.9 µM,11.6 µM,21%,inhibition (Chorioallantoic membrane [4]): inactive

# The remaining compounds from weak to strong by IC50 (T47D), led by results:
IC50 (T47D),IC50 (PC-3 [2]),IC50 (HepG2),Structure (SMILES),IC50 (HUVEC [1]),inhibition (Chorioallantoic membrane [3]),other results
56.9 µM,6.8 µM,28.4 µM,COc1cccc(NC(=O)Nc2nnc(Sc3ncnc4scc(-c5ccncc5)c34)s2)c1,67.7 µM,–,–
45.1 µM,11.5 µM,15.3 µM,O=C(Nc1cccc(C(F)(F)F)c1)Nc1nnc(Sc2ncnc3scc(-c4ccncc4)c23)s1,22.4 µM,–,–
43.9 µM,8 µM,22.9 µM,O=C(Nc1cccc(Cl)c1)Nc1nnc(Sc2ncnc3scc(-c4ccncc4)c23)s1,21 µM,–,–
27.2 µM,5.2 µM,20.7 µM,Cc1cccc(NC(=O)Nc2nnc(Sc3ncnc4scc(-c5ccncc5)c34)s2)c1,12.2 µM,29%,inhibition (Chorioallantoic membrane [4]): inactive
16.7 µM,6.6 µM,64.1 µM,O=C(Nc1cccc(F)c1)Nc1nnc(Sc2ncnc3scc(-c4ccncc4)c23)s1,13.7 µM,35%,inhibition (Chorioallantoic membrane [4]): inactive
14.6 µM,3.6 µM,61.9 µM,O=C(Nc1ccc(Cl)c(Cl)c1)Nc1nnc(Sc2ncnc3scc(-c4ccncc4)c23)s1,7.8 µM,65%,Activity (HUVEC [5]): 55.2%; Activity (PC-3 [6]): 43.2%; inhibition (PC-3 [16]): Tde; Activity (HUVEC [17]): 5.53%; IC50 [7]: 34.3 µM; Activity (PC-3 [8]): 12.6%; Activity (HUVEC [9]): 48.3%; Activity (HUVEC [10]): 49.8%; Activity (HUVEC [18]): 4.65%; Activity (HUVEC [11]): 17%; Activity (HUVEC [12]): 21%; Activity (PC-3 [19]): 37%; inhibition (PC-3 [20]): Dose-dependent effect; Activity (PC-3 [13]): 40.58%; Activity (PC-3 [14]): 45.2%; Activity (PC-3 [21]): 12.85%; Activity (PC-3 [15]): 7.17%; inhibition (Chorioallantoic membrane [4]; dose or concentration not given here): 46%; Activity (PC-3 [22]): 4.38%
